HTR1E antagonist – blocks the human 5-HT1E serotonin receptor; inhibition, % at 6 µM; AID 571; P28566; actives 0.99% (n = 65,000); CHO 5-HT1E Ga15 NFAT-bla reporter, FRET, antagonist;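 active = inhibition above a set limit, the mean inhibition across every tested compound plus 3 SD, cut at about 29% in these data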;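 also: signal is the 460 over 535 nm emission ratio of beta-lactamase substrate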
S1P1 ag-PAM – agonists and agonism potentiators of human S1P1 receptor. AID 449. S1P1 CRE-bla cells, forskolin, beta-lactamase FRET, potentiator mode; S1P1 agonist co-added at EC20, 2 nM; 100% = saturating reference agonist, 0% = basal. actives 0.57% (n = 56,000). activation, % at 9.5 µM. P21453;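 active = activation above a cutoff set at the mean activation of all tested compounds plus 3 SD, cut at about 54% in these data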;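 also: forskolin at 4 µM as EC80 and the EC20 agonist is SEW2871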
5-HT1A blocker – blocks the human serotonin 5-HT1a receptor; P08908; CHO 5-HT1a Ga15 NFAT-bla reporter, antagonist mode; inhibition, % at 10 µM; actives 0.68% (n = 62,000); AID 612;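 active = inhibition above the mean of all tested compounds plus 3 SD, cut at about 43% in these data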;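 also: receptor stimulated by 5-CT agonist at 100 nM near EC80; beta-lactamase reporter measured by ratiometric fluorescence of a cleavable substrate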
Target sequence (P08908 whole entry, looked up): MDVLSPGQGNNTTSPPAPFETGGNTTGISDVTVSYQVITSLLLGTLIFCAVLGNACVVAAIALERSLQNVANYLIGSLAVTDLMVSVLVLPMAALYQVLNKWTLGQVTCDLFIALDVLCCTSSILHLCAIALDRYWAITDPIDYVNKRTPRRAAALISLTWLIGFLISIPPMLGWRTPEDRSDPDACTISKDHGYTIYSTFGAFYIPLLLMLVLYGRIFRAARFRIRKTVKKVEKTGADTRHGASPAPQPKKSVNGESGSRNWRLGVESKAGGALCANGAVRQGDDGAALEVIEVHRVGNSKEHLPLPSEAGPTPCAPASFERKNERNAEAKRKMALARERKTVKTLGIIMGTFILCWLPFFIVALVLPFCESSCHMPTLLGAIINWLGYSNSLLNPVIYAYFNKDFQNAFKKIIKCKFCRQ
S1P3 agonist – agonists of human S1P3 receptor. S1P3 NFAT-BLA reporter cells, agonism, FRET ratio; relative to 1 µM S1P, basal subtracted. activation, % at 4.5 µM. actives 0.1% (n = 60,000). Q99500;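 active = activation above the screen-wide mean plus 3 SD, cut at about 4.5% in these data, passing the limit was not always enough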
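Assay system: CHO cells stably expressing human S1P3, Gα16 and NFAT-β-lactamase reporter. Timing: overnight plating, 4 h compound 37 °C, 2 h substrate RT. Signal: β-lactamase FRET emission ratio 460/535 nm. Measure: percent activation versus median 1 µM S1P response, basal-subtracted, per plate. Repeats: primary screen single test, confirmation screen in triplicate.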
HTR1A agonist – activates the human 5-HT1a serotonin receptor | CHO 5-HT1a Ga15 NFAT-bla reporter, FRET ratio; 0% basal, 100% maximal reference agonist | activation, % at 10 µM | actives 0.56% (n = 65,000);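 active = activation above the screen-wide mean activation plus 3 SD, cut at about 19% in these data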
HTR1E agonist – 5-HT1E (human) receptor agonism | CHO 5-HT1E Ga15 NFAT-bla reporter, FRET; 0% DMSO wells, 100% control agonist wells | activation, % at 6 µM | P28566 | actives 0.69% (n = 65,000);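 active = activation above a set limit, the screen-wide mean activation plus 3 SD, cut at about 8.5% in these data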
Numbers stand for hits; - = inactive; . = no result given. Compounds with a hit are over-represented: about 3% of the library has one in this group of screens.

SMILES	HTR1E antagonist	S1P1 ag-PAM	5-HT1A blocker	S1P3 agonist	HTR1A agonist	HTR1E agonist
COc1cc2c(cc1OC)-c1cc(NC3CCCCCC3)nc(=O)n1CC2	49	-	-	-	-	-
N=c1c(C(=O)NC2CCCC2)cc2c(=O)n3ccccc3nc2n1CCN1CCOCC1	-	.	-	.	-	18
CC1(C)CN=C(N2CCN(C3=NCC(C)(C)S3)CC2)S1	-	-	-	-	-	-
CCOC(=O)/N=C(/NC(=O)Nc1ccc(C(=O)OCC)cc1)OC	-	-	-	-	-	9.3
COCCn1c(SCc2ccc(C(=O)OC)o2)nc2ccccc2c1=O	-	-	-	-	-	-
CC1CN(c2nnnn2-c2ccccc2)CC(C)O1 (stereo not given)	-	-	-	-	-	54
Cc1sc2nc(CN(Cc3cccs3)C(=O)C3CC3)[nH]c(=O)c2c1C	-	-	-	-	-	-
CCCCOc1ccc(C2C3CN(C(=O)OCC)CC=C3C(C#N)=C(N)C2(C#N)C#N)cc1OC (stereo not given)	-	-	-	-	46	-
CCOc1ccc(N2C(=O)CC(N3CCN(C4CCc5ccccc5C4)CC3)C2=O)cc1 (stereo not given)	-	-	-	-	-	-
c1cc(Nc2ncnc3sccc23)cc(-c2nnc3n2CCCCC3)c1	30	-	-	-	-	-
COc1ccc(C(=O)NCC2OCCc3ccccc32)c(O)c1 (stereo not given)	-	-	-	-	-	-
CCC(Oc1ccccc1)C(=O)N1CCC(C(N)=O)CC1 (stereo not given)	-	.	-	-	20	-
COc1ccc(C2=Nn3c(nnc3-c3ccccc3)SC2)cc1OC	49	-	.	-	-	-
CC(=O)N1CCc2cc(S(=O)(=O)NC(CC(C)C)C(=O)N3CCn4c3nc3ccccc34)ccc21 (stereo not given)	-	-	-	-	-	-
Cn1nnc2cc(C(=O)N3CCCCCC3)ccc21	-	.	-	.	-	-
CC(=O)OC(/C(O)=C(\C#N)c1nc2ccccc2[nH]1)c1ccccc1 (stereo not given)	-	-	-	-	-	-
COc1ccc(NC(=O)CSc2nccn2-c2ccccc2)c(OC)c1	-	-	-	-	-	22
O=S(=O)(Nc1ccc2c(c1)OCO2)c1ccc(Br)s1	-	-	-	-	-	-
O=C(O)c1cc(Cl)c2ccccc2c1O	-	-	-	-	-	-
CN1CCN(C(=O)CSc2nc(-c3cccs3)cc(-c3cccs3)c2C#N)CC1	-	67.4	-	-	-	-
COc1ccc(-c2csc3nc(C)n(-n4cccc4)c(=O)c23)cc1OC	-	-	-	-	-	-
O=C(NCCN1CCN(Cc2ccccc2)CC1)C1c2ccccc2C(=O)N2CCc3ccccc3C12 (stereo not given)	-	-	59.3	-	-	-
CCOC(=O)c1c(C)[nH]c(C(=O)COC(=O)c2cnc(C)cn2)c1C	-	-	-	-	-	-
COc1ccccc1N(C)S(=O)(=O)c1ccc(C(=O)OCC(=O)NCc2ccco2)cc1	-	-	-	-	-	-
Cc1ccc(-c2nc3cc(N)ccc3o2)cc1	-	-	-	-	-	-
SMILES	HTR1E antagonist	S1P1 ag-PAM	5-HT1A blocker	S1P3 agonist	HTR1A agonist	HTR1E agonist
O=S(=O)(Nc1ccc(N2CCOCC2)cc1)c1cccs1	-	-	-	-	-	10
Cc1cnc(C(=O)Nc2cccc(-c3nnc4n3CCCCC4)c2)cn1	-	-	-	-	-	-
Cc1nc(=O)c(-c2ccccc2)c(C)n1-c1ccc(O)c(C(=O)O)c1	-	.	-	-	22	-
COc1cc2c(cc1OC)C1=C(C#N)CN(CC(=O)O)CN1CC2	33	-	-	-	-	-
CCOC(=O)CNC(=O)C(NC(=O)C1CCC(C)CC1)C(C)CC (stereo not given)	-	.	-	.	-	-
CCCn1c(=NC(=O)c2ccco2)c(C(=O)OCC)cc2c(=O)n3ccccc3nc21	-	.	-	-	-	-
COC(=O)c1ccc2c(=O)n(CCN3CCOCC3)c(=S)[nH]c2c1	-	.	-	-	-	-
O=C(Nc1nc2ccccc2n1CCOc1ccccc1)c1ccco1	-	-	48	-	-	-
Oc1ccc(CNc2ccccc2F)c2cccnc12	-	-	-	-	-	-
Cc1cccc(OCCn2c(NC(=O)c3ccco3)nc3ccccc32)c1	-	-	55	-	-	-
Cc1ccc(C2C3CN(C(C)C)CC=C3C(C#N)=C(N)C2(C#N)C#N)cc1 (stereo not given)	-	-	.	-	32	-
Cc1ccc(-c2csc3ncnc(-n4nc(C)cc4N)c23)cc1	-	-	-	-	-	8.7
COc1ccc(C(=O)COC(=O)CCN=C2NS(=O)(=O)c3ccccc32)cc1OC	-	-	-	-	-	19.5
Cc1ccc(/C=C/C2=Cc3c(sc(NC(=O)CSc4n[nH]c(N)n4)c3C#N)C(C)(C)C2)o1	-	-	-	-	-	-
COc1ccc(C)cc1NC(=O)CN1CCN(S(=O)(=O)c2ccc(Br)cc2)CC1	-	-	-	-	-	-
CCOC(=O)c1ccc(N=c2sc(C(=O)OC)cc(=O)n2Cc2ccco2)cc1	-	-	-	-	-	-
O=C(Oc1ccc(-c2nnco2)cc1)N(c1ccccc1)c1ccccc1	-	.	-	16	-	-
Cc1ccc(S(=O)(=O)c2nc(-c3ccccc3)oc2NCc2cccnc2)cc1	-	-	-	-	-	48
CCC(C)c1ccc2oc(-c3ccc(NC(=O)c4ncn[nH]4)cc3)nc2c1 (stereo not given)	-	98	-	16	-	-
Nc1c(C(=O)NCCN2CCOCC2)c2nc3ccccc3nc2n1-c1ccc2c(c1)OCO2	-	-	-	-	-	-
COc1cccc(Cn2nnc(C(=O)NCc3ccc(F)cc3)c2N)c1	32	-	-	-	-	-
Cc1nc2oc3c(NCc4ccccc4)ncnc3c2c2c1COC(C)(C)C2	-	-	-	-	-	-
CC(=O)N1CCN=C1SCc1ccc(Cl)cc1	-	-	-	-	-	-
CCOC(=O)c1ccc(NC(=O)Cn2cccc2)cc1	-	-	-	-	-	26
COc1ccc(N2C(=O)CC(Sc3nnc(-c4ccccc4)o3)C2=O)cc1 (stereo not given)	-	-	47	-	-	-
